Reference: ChEMBL document CHEMBL1142636 (2000)
Converted amounts (≈) assume the structure as drawn.

Tests used:
K562 = test: Growth inhibition of human K562 cells; format: functional
CAKI-1 = test: Growth inhibition of human CAKI1 cells; format: functional
IGROV-1 = test: Growth inhibition of human IGROV1 cells; format: functional
HCT-116 = test: Growth inhibition of human HCT116 cells; format: functional
[1] = Growth inhibition of human […] cells; format: functional
HOP-62 = test: Growth inhibition of human HOP62 cells; format: functional
M14 = test: Growth inhibition of human M14 cells; format: functional
CCRF-CEM = test: Growth inhibition of human CCRF-CEM cells; format: functional
MOLT-4 = test: Growth inhibition of human MOLT4 cells; format: functional
UO-31 = test: Growth inhibition of human UO31 cells; format: functional
How it was run: (§1)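 Tested at the NCI in its human disease-oriented in vitro screen of 60 tumour cell lines, following the Monks et al. methods. Activity is expressed as GI50, given as log molar values.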

NCI-H322M = test: Growth inhibition of human NCI-H322M cells; format: functional
SNB-75 = test: Growth inhibition of human SNB75 cells; format: functional; how it was run: as §1
DLD-1 = test: Growth inhibition of human DLD1 cells; format: functional
HOP-92 = test: Growth inhibition of human HOP92 cells; format: functional
HT-29 = test: Growth inhibition of human HT29 cells; format: functional
SK-MEL-28 = test: Growth inhibition of human SK-MEL-28 cells; format: functional; how it was run: as §1
Malme-3M = test: Growth inhibition of human MALME-3M cells; format: functional
NCI-H522 = test: Growth inhibition of human NCI-H522 cells; format: functional
HCT-15 = test: Growth inhibition of human HCT15 cells; format: functional
SK-MEL-5 = test: Growth inhibition of human SK-MEL-5 cells; format: functional; how it was run: as §1
XF498 = test: Growth inhibition of human XF498 cells; format: functional; how it was run: as §1
[2] = Growth inhibition of human HL60(TB) cells; format: functional, HL-60(TB); details: HL-60
KM12 = test: Growth inhibition of human KM12 cells; format: functional
DMS-273 = test: Growth inhibition of human DMS273 cells; format: functional
NCI-H460 = test: Growth inhibition of human NCI-H460 cells; format: functional
786-0 = test: Growth inhibition of human 786-0 cells; format: functional
TK-10 = test: Growth inhibition of human TK10 cells; format: functional; how it was run: as §1
HOP-18 = test: Growth inhibition of human HOP18 cells; format: functional
U-251 = test: Growth inhibition of human U251 cells; format: functional; how it was run: as §1
HCT-8 = test: Growth inhibition of human HCT8 cells; format: functional; details: read-out: ED50 (the source's name)
How it was run: (§2)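 In-house cytotoxicity assay following an NCI protocol, run on a panel of human tumour lines: KB nasopharyngeal epidermoid carcinoma and HCT-8 ileocecal adenocarcinoma. Potency is reported as ED50 in µg/mL.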

A549 = test: Growth inhibition of human A549 cells; format: functional
HCC 2998 = test: Growth inhibition of human HCC2998 cells; format: functional
[3] = Growth inhibition of human OVACR5 cells; format: functional
EKVX = test: Growth inhibition of human EKVX cells; format: functional
COLO 205 = test: Growth inhibition of human COLO205 cells; format: functional
SR = test: Growth inhibition of human SR cells; format: functional; how it was run: as §1
SK-OV-3 = test: Growth inhibition of human SK-OV-3 cells; format: functional; how it was run: as §1
NCI-H226 = test: Growth inhibition of human NCI-H226 cells; format: functional
[4] = Growth inhibition of human DMS144 cells; format: functional
SW-620 = test: Growth inhibition of human SW620 cells; format: functional; how it was run: as §1
ACHN = test: Growth inhibition of human ACHN cells; format: functional
UACC-62 = test: Growth inhibition of human UACC62 cells; format: functional; how it was run: as §1
KM-20L2 = test: Growth inhibition of human KM20L2 cells; format: functional
[5] = Growth inhibition of human OVACR8 cells; format: functional
SN12C = test: Growth inhibition of human SN12C cells; format: functional; how it was run: as §1
RXF 393 = test: Growth inhibition of human […] cells; format: functional
[6] = Growth inhibition of human LXFL529 cells; format: functional; details: LXFL 529
[7] = Growth inhibition of human OVACR4 cells; format: functional
SK-MEL-2 = test: Growth inhibition of human SK-MEL-2 cells; format: functional; how it was run: as §1
[8] = Growth inhibition of human RPMI8266 cells; format: functional
UACC-257 = test: Growth inhibition of human UACC257 cells; format: functional; how it was run: as §1
SF-268 = test: Growth inhibition of human SF268 cells; format: functional; how it was run: as §1
SNB-19 = test: Growth inhibition of human SNB19 cells; format: functional; how it was run: as §1
KB = test: Growth inhibition of human KB cells; format: functional; details: read-out: ED50 (the source's name); how it was run: as §2
SF-539 = test: Growth inhibition of human SF539 cells; format: functional; how it was run: as §1
SF-295 = test: Growth inhibition of human SF295 cells; format: functional; how it was run: as §1
LOX IMVI = test: Growth inhibition of human LOX IMVI cells; format: functional
M19-MEL = test: Growth inhibition of human M19-MEL cells; format: functional
[9] = read-out: ED50 (the source's name)

SMILES: CC1=CC(=O)c2[nH]c3ccccc3c2C1=O [MURRAYAQUINONE A]
- GI50 (K562): 5.62 µM
- GI50 (CAKI-1): 14.5 µM
- GI50 (IGROV-1): 6.61 µM
- GI50 (HCT-116): 4.47 µM
- GI50 [1]: 4.57 µM
- GI50 (HOP-62): 25.1 µM
- GI50 (M14): 4.17 µM
- GI50 (CCRF-CEM): 3.31 µM
- GI50 (MOLT-4): 5.37 µM
- GI50 (UO-31): 3.98 µM
- GI50 (NCI-H322M): 25.1 µM
- GI50 (SNB-75): 4.37 µM
- GI50 (DLD-1): 5.01 µM
- GI50 (HOP-92): 3.98 µM
- GI50 (HT-29): 17.8 µM
- GI50 (SK-MEL-28): 4.47 µM
- GI50 (Malme-3M): 4.9 µM
- GI50 (NCI-H522): 3.8 µM
- GI50 (HCT-15): 4.17 µM
- GI50 (SK-MEL-5): 4.27 µM
- EC50 (SK-MEL-5; [9]): 2.58 µg/mL (≈ 12.2 µM)
- GI50 (XF498): 4.37 µM
- GI50 [2]: 4.07 µM
- GI50 (KM12): 4.37 µM
- GI50 (DMS-273): 4.27 µM
- GI50 (NCI-H460): 8.13 µM
- GI50 (786-0): 4.27 µM
- GI50 (TK-10): 5.01 µM
- GI50 (HOP-18): 3.39 µM
- GI50 (U-251): 15.5 µM
- EC50 (HCT-8): 5.5 µg/mL (≈ 26 µM)
- GI50 (A549): 25.1 µM
- GI50 (HCC 2998): 7.08 µM
- GI50 [3]: 5.37 µM
- GI50 (EKVX): 4.07 µM
- GI50 (COLO 205): 4.07 µM
- EC50 (COLO 205; [9]): 3.85 µg/mL (≈ 18.2 µM)
- GI50 (SR): 5.75 µM
- GI50 (SK-OV-3): 20.9 µM
- GI50 (NCI-H226): 6.61 µM
- GI50 [4]: 4.27 µM
- GI50 (SW-620): 3.98 µM
- GI50 (ACHN): 4.17 µM
- GI50 (UACC-62): 4.17 µM
- GI50 (KM-20L2): 25.1 µM
- GI50 [5]: 3.98 µM
- GI50 (SN12C): 4.57 µM
- GI50 (RXF 393): 3.47 µM
- GI50 [6]: 4.27 µM
- GI50 [7]: 4.17 µM
- GI50 (SK-MEL-2): 5.37 µM
- GI50 [8]: 5.89 µM
- GI50 (UACC-257): 4.57 µM
- GI50 (SF-268): 4.37 µM
- GI50 (SNB-19): 25.1 µM
- EC50 (KB): 5.18 µg/mL (≈ 24.5 µM)
- GI50 (SF-539): 4.27 µM
- GI50 (SF-295): 4.37 µM

SMILES: COc1cc(C)cc2c1[nH]c1ccccc12 [MURRAYAFOLINE A]
- GI50 (K562): 25.1 µM
- GI50 (IGROV-1): 14.8 µM
- GI50 (HCT-116): 11.5 µM
- GI50 [1]: 8.91 µM
- GI50 (HOP-62): 6.31 µM
- GI50 (M14): 7.24 µM
- GI50 (CCRF-CEM): 15.5 µM
- GI50 (UO-31): 15.1 µM
- GI50 (NCI-H322M): 12.9 µM
- GI50 (SNB-75): 25.1 µM
- GI50 (DLD-1): 10.5 µM
- GI50 (HOP-92): 23.4 µM
- GI50 (HT-29): 7.76 µM
- GI50 (SK-MEL-28): 16.2 µM
- GI50 (Malme-3M): 8.13 µM
- GI50 (NCI-H522): 4.27 µM
- GI50 (HCT-15): 7.41 µM
- GI50 (SK-MEL-5): 9.12 µM
- GI50 (XF498): 22.4 µM
- GI50 [2]: 6.92 µM
- GI50 (KM12): 8.13 µM
- GI50 (DMS-273): 7.76 µM
- GI50 (NCI-H460): 7.76 µM
- GI50 (786-0): 9.33 µM
- GI50 (TK-10): 25.1 µM
- GI50 (HOP-18): 0.288 µM
- GI50 (U-251): 10.5 µM
- GI50 (A549): 1.15 µM
- GI50 (LOX IMVI): 12.6 µM
- GI50 (HCC 2998): 14.8 µM
- GI50 [3]: 24.5 µM
- GI50 (COLO 205): 12.3 µM
- GI50 (SR): 10.2 µM
- GI50 (SK-OV-3): 20.9 µM
- GI50 (NCI-H226): 8.51 µM
- GI50 [4]: 9.55 µM
- GI50 (SW-620): 8.32 µM
- GI50 (ACHN): 23.4 µM
- GI50 (UACC-62): 15.1 µM
- GI50 (KM-20L2): 7.59 µM
- GI50 [5]: 7.41 µM
- GI50 (SN12C): 14.1 µM
- GI50 (RXF 393): 9.33 µM
- GI50 [6]: 18.2 µM
- GI50 [7]: 25.1 µM
- GI50 (SK-MEL-2): 7.41 µM
- GI50 [8]: 8.71 µM
- GI50 (SF-268): 14.5 µM
- GI50 (SNB-19): 25.1 µM
- GI50 (M19-MEL): 18.2 µM
- GI50 (SF-539): 6.03 µM
